Test results taken from ChEMBL document CHEMBL1126893, “Synthesis and CLOGP correlation of imidooxy anticonvulsants” (J Med Chem, 1993).

Legend:
Assay type in all cases: functional
Mus musculus [1] = experiment: Effective dose was measured in mouse by maximal electroshock method by ip administration
How it was run: (§1)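 Phase II quantification in mice after ip dosing. ED50 (scMet or MES) measured at the time of peak effect. TD50 (rotorod neurologic deficit) measured at the time of peak neurologic deficit. Medians and 95% confidence limits by the Litchfield-Wilcoxon method. Protective index = TD50/ED50. Time of peak effect determined in the MES or scMet test.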

Mus musculus [2] = experiment: Time of peak effect of toxicity of compound was measured by both MES and sc Met test in mice; how it was run: as §1
Mus musculus [3] = experiment: Time of peak effect of activity of compound was measured by both MES and sc Met test in mice; how it was run: as §1
Rattus norvegicus = experiment: Effective dose was measured in rat by maximal electroshock method by ip administration
Mus musculus [4] = experiment: Anticonvulsant activity was measured by rotarod toxicity test on mice at 4 h at the dose of 300 mg/kg; number of animals protected/number of animals tested 0/2
Mus musculus [5] = experiment: Anticonvulsant activity was measured by subcutaneous pentylenetetrazole test on mice at 30 min at the dose of 300 mg/kg; number of animals protected/number of animals tested 1/1
Mus musculus [6] = experiment: Anticonvulsant activity was measured by rotarod toxicity test on mice at 30 min at the dose of 300 mg/kg; number of animals protected/number of animals tested 0/4
Mus musculus [7] = experiment: Anticonvulsant activity was measured by maximal electroshock test on mice at 0.25 hr at the dose of 100 mg/kg; number of animals protected/number of animals tested 0/2
Mus musculus [8] = experiment: Anticonvulsant activity was measured by maximal electroshock test on mice at 30 min at the dose of 300 mg/kg; number of animals protected/number of animals tested 1/1
Mus musculus [9] = experiment: Effective dose was measured in mouse by maximal electroshock method by ip administration.; how it was run: as §1
Mus musculus [10] = experiment: Effective dose was measured in mouse by subcutaneous pentylenetetrazole method by ip administration.; how it was run: as §1
Mus musculus [11] = experiment: Anticonvulsant activity was measured by rotarod toxicity teston mice at 0.25 hr at the dose of 100 mg/kg; number of animals protected/number of animals tested 0/2
Mus musculus [12] = species on record: Mus musculus; experiment: Protective index (TD50/ED50) value in MES test in mice
Mus musculus [13] = experiment: Anticonvulsant activity was measured by subcutaneous pentylenetetrazole test on mice at 4 hr at the dose of 300 mg/kg; number of animals protected/number of animals tested 0/1
Mus musculus [14] = species on record: Mus musculus; experiment: Protective index (TD50/ED50) value in scMET test in mice; how it was run: as §1
Mus musculus [15] = experiment: Anticonvulsant activity was measured by rotarod toxicity test on mice at 1 hr at the dose of 100 mg/kg; number of animals protected/number of animals tested, 0/2
Mus musculus [16] = experiment: Anticonvulsant activity was measured by maximal electroshock test on mice at 4 h at the dose of 300 mg/kg; number of animals protected/number of animals tested 0/1
Mus musculus [17] = experiment: Anticonvulsant activity was measured by rotarod toxicity teston mice at 0.25 hr at the dose of 50 mg/kg; number of animals protected/number of animals tested, 0/4
Mus musculus [18] = experiment: Anticonvulsant activity was measured by subcutaneous pentylenetetrazole test on mice at 4 h at the dose of 300 mg/kg; number of animals protected/number of animals tested, 0/1
Mus musculus [19] = experiment: Anticonvulsant activity was measured by maximal electroshock test on mice at 4 hr at the dose of 50 mg/kg; number of animals protected/number of animals tested, 0/4
Mus musculus [20] = experiment: Anticonvulsant activity was measured by rotarod toxicity test on mice at 30 min at the dose of 100 mg/kg; number of animals protected/number of animals tested, 0/8
Mus musculus [21] = experiment: Anticonvulsant activity was measured by rotarod toxicity teston mice at 0.50 hr at the dose of 50 mg/kg; number of animals protected/number of animals tested, 0/4
Mus musculus [22] = experiment: Anticonvulsant activity was measured by maximal electroshock test on mice at 30 min at the dose of 300 mg/kg; number of animals protected/number of animals tested, 1/1
Mus musculus [23] = experiment: Anticonvulsant activity was measured by rotarod toxicity test on mice at 4 hr at the dose of 50 mg/kg; number of animals protected/number of animals tested, 0/4
Mus musculus [24] = experiment: Anticonvulsant activity was measured by maximal electroshock test on mice at 050 hr at the dose of 50 mg/kg; number of animals protected/number of animals tested, 1/4
Mus musculus [25] = experiment: Anticonvulsant activity was measured by rotarod toxicity test on mice at 4 hr at the dose of 100 mg/kg; number of animals protected/number of animals tested, 0/4
Mus musculus [26] = experiment: Anticonvulsant activity was measured by maximal electroshock test on mice at 1 hr at the dose of 50 mg/kg; number of animals protected/number of animals tested, 1/4
Mus musculus [27] = experiment: Anticonvulsant activity was measured by subcutaneous pentylenetetrazole test on mice at 30 min at the dose of 300 mg/kg; number of animals protected/number of animals tested, 1/1
Mus musculus [28] = experiment: Anticonvulsant activity was measured by rotarod toxicity test on mice at 30 min at the dose of 300 mg/kg; number of animals protected/number of animals tested, 4/4
Mus musculus [29] = experiment: Anticonvulsant activity was measured by rotarod toxicity test on mice at 2 hr at the dose of 50 mg/kg; number of animals protected/number of animals tested, 0/4
Mus musculus [30] = experiment: Anticonvulsant activity was measured by rotarod toxicity test on mice at 1 hr at the dose of 50 mg/kg; number of animals protected/number of animals tested, 0/4
Mus musculus [31] = experiment: Anticonvulsant activity was measured by maximal electroshock test on mice at 0.25 hr at the dose of 50 mg/kg; number of animals protected/number of animals tested, 0/4
Mus musculus [32] = experiment: Anticonvulsant activity was measured by subcutaneous pentylenetetrazole test on mice at 30 min at the dose of 100 mg/kg; number of animals protected/number of animals tested, 0/1
Mus musculus [33] = experiment: Anticonvulsant activity was measured by maximal electroshock test on mice at 4 hr at the dose of 300 mg/kg; number of animals protected/number of animals tested, 0/1
Mus musculus [34] = experiment: Anticonvulsant activity was measured by rotarod toxicity test on mice at 4 hr at the dose of 300 mg/kg; number of animals protected/number of animals tested, 0/2
Mus musculus [35] = experiment: Anticonvulsant activity was measured by maximal electroshock test on mice at 30 min at the dose of 100 mg/kg; number of animals protected/number of animals tested, 2/3
Mus musculus [36] = experiment: Anticonvulsant activity was measured by maximal electroshock test on mice at 4 hr at the dose of 100 mg/kg; number of animals protected/number of animals tested, 0/3
Mus musculus [37] = experiment: Anticonvulsant activity was measured by maximal electroshock test on mice at 2 hr at the dose of 50 mg/kg; number of animals protected/number of animals tested, 2/4
Mus musculus [38] = experiment: Anticonvulsant activity was measured by subcutaneous pentylenetetrazole test on mice at 4 hr at the dose of 100 mg/kg; number of animals protected/number of animals tested, 0/1

For `NC(=O)N1c2ccccc2C=Cc2ccccc21` [CARBAMAZEPINE], the ED50 (Mus musculus [1]) was 8.8 mg/kg, the TPE (Mus musculus [2]) was 0.25 and the TPE (Mus musculus [3]) was 0.25.

With `CCC1(C)CC(=O)NC1=O` (stereo not drawn) [ETHOSUXIMIDE] the TPE (Mus musculus [2]) was 0.5, the ED50 (Rattus norvegicus) was greater than 1000 mg/kg and the TPE (Mus musculus [3]) was 0.5 toxicity.

`O=C1CC2(CCCC2)C(=O)N1OCc1ccc(C(F)(F)F)cc1` showed a Ratio (Mus musculus [4]) of 0, a Ratio (Mus musculus [5]) of 1 and a TPE (Mus musculus [2]) of 0.25. It also gave a Ratio (Mus musculus [6]) of 0, a Ratio (Mus musculus [7]) of 0 and a Ratio (Mus musculus [8]) of 1. For the same compound, the ED50 (Mus musculus [9]) was 300 mg/kg, the ED50 (Mus musculus [10]) was 300 mg/kg and the TPE (Mus musculus [3]) was 2. For the same compound, the Ratio (Mus musculus [11]) was 0, the PI (Mus musculus [12]) was greater than 1.7 and the Ratio (Mus musculus [13]) was 0. It also gave a PI (Mus musculus [14]) greater than 1.7, a Ratio (Mus musculus [15]) of 0 and a Ratio (Mus musculus [16]) of 0.

Work on `O=C1CC2(CCCC2)C(=O)N1OCc1ccccc1F` yielded a Ratio (Mus musculus [17]) of 0, a Ratio (Mus musculus [18]) of 0 and a Ratio (Mus musculus [19]) of 0. The Ratio (Mus musculus [20]) was 0, the Ratio (Mus musculus [21]) was 0 and the Ratio (Mus musculus [22]) was 1. It also gave a Ratio (Mus musculus [23]) of 0, a Ratio (Mus musculus [24]) of 1 and a Ratio (Mus musculus [25]) of 0. The Ratio (Mus musculus [26]) was 1, the Ratio (Mus musculus [27]) was 1 and the Ratio (Mus musculus [28]) was 4. It also gave a Ratio (Mus musculus [29]) of 0, a Ratio (Mus musculus [30]) of 0 and a Ratio (Mus musculus [31]) of 0. It also gave a Ratio (Mus musculus [32]) of 0, a Ratio (Mus musculus [33]) of 0 and a Ratio (Mus musculus [34]) of 0. It also gave a Ratio (Mus musculus [35]) of 2, a Ratio (Mus musculus [36]) of 0 and a Ratio (Mus musculus [37]) of 2. For the same compound, the Ratio (Mus musculus [38]) was 0.
